Reference: ChEMBL document CHEMBL1142575, “New colchicinoids from a native Jordanian meadow saffron, colchicum brachyphyllum: isolation of the first naturally occurring dextrorotatory colchicinoid” (J Nat Prod, 2005)
≈ marks a conversion by molar mass, not a printed value. Calls of active or inactive are those of the source. The rule behind the calls is not given here.

Legend:
[1] = species on record: Rattus norvegicus; test: Displacement of [3H]flunitrazepam from GABAA in rat cerebral cortical 10 uM
In short: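 Rat cortical membrane homogenate in 50 mM sodium phosphate/200 mM NaCl pH 7.4. Duplicates, 500 μL final volume: 50 μg protein, test compound 10 μM, 1.0 μM GABA, 1.0 nM [3H]flunitrazepam. Nonspecific binding defined with 10 μM clonazepam. After 1 h at rt, filtered over PEI-soaked GF/B and counted. Net binding change versus basal is given as % of the 10 μM allopregnanolone response.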

[2] = system: Saccharomyces cerevisiae; test: Antimicrobial activity against Saccharomyces cerevisiae after 3 days; type: functional; conditions: 72 h
[3] = system: Micrococcus luteus; test: Antimicrobial activity against Micrococcus luteus after 3 days; type: functional; conditions: 72 h
[4] = system: NCI-H460; test: Cytotoxicity against human H460 after 3 days by SRB assay; type: functional, cell-based; conditions: NCI-H460, 72 h
[5] = system: Mycolicibacterium smegmatis; test: Antimicrobial activity against Mycobacterium smegmatis after 3 days; type: functional; conditions: 72 h
[6] = system: SF-268; test: cells; type: functional, cell-based; conditions: Homo sapiens, SF-268, 72 h
[7] = (§1) Toxicity in brine shrimp; type: organism-based; conditions: artemia, in vivo
In short: (§2)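 Brine shrimp lethality. LC50 in μg/mL, taken from single experiments with four concentrations, each run in triplicate.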

[8] = system: MCF7; test: Cytotoxicity against human MCF7 after 3 days by SRB assay; type: functional, cell-based; conditions: MCF7, 72 h
[9] = species on record: Rattus norvegicus; test: Displacement of […] from GABAA in rat cerebral cortical at 10 uM
In short: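 Rat cerebral cortex membranes (sucrose homogenate, differential centrifugation, washed in 50 mM sodium phosphate/200 mM NaCl pH 7.4). Duplicate wells, 500 μL final volume: 50 μg protein, test compound 10 μM, 5.0 μM GABA, 2.0 nM [35S]TBPS. Nonspecific binding defined with 200 μM picrotoxin. Incubation 1 h at rt, then GF/B vacuum filtration and scintillation counting. Net change versus basal is reported as % of 10 μM allopregnanolone.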

[10] = system: Aspergillus niger; test: Antimicrobial activity against Aspergillus niger after 3 days; type: functional; conditions: 72 h
[11] = system: Artemia; test: as §1; type: organism-based; conditions: in vivo; in short: as §2

Row | SMILES | Activity [1] | MIC [2] [µg/mL] | MIC [3] [µg/mL] | EC50 [4] [µM] | MIC [5] [µg/mL] | EC50 [6] [µM] | LC50 [7] [µg/mL] | EC50 [8] [µM] | Activity [9] | MIC [10] [µg/mL] | LC50 [11] [µg/mL]
1 | COc1ccc2c(c1O)[C@@H](NC(C)=O)CCc1cc(OC)c(OC)c(OC)c1-2 | 50% | > 500 | > 500 | 0.26 | > 500 | 0.37 | 48.8 (≈ 126 µM) | 0.2 | 50% | > 500 | –
2 | COC1=C[C@@H]2C3=C([C@@H]2C1=O)[C@@H](NC(C)=O)CCc1cc(OC)c(OC)c(OC)c13 | – | > 500 | > 500 | 2.1 | > 500 | 3.2 | 74.6 (≈ 187 µM) | 1.5 | – | > 500 | –
3 | CC(=O)[C@H]1CC[C@H]2[C@@H]3CC[C@H]4C[C@H](O)CC[C@]4(C)[C@H]3CC[C@]12C | Active | – | – | – | – | – | – | – | Active | – | –
4 | CN[C@H]1CCc2cc(O)c(OC)c(OC)c2-c2ccc(OC)c(=O)cc21 | – | > 500 | > 500 | 1.1 | > 500 | 3.2 | 71.5 (≈ 200 µM) | 0.79 | – | > 500 | –
5 | CC[C@@]1(O)C(=O)OCc2c1cc1n(c2=O)Cc2cc3ccccc3nc2-1 [CAMPTOTHECIN] | – | – | – | 0.0069 | – | 0.059 | – | 0.072 | – | – | –
6 | COc1c(O)cc2c(c1OC)-c1ccc(OC)c(=O)cc1[C@@H](NC(C)=O)CC2 [3-DESMETHYLCOLCHICIN] | – | – | – | – | – | – | 74.6 (≈ 194 µM) | – | – | – | –
7 | CN[C@H]1CCc2cc(O)c(O)c(OC)c2-c2ccc(OC)c(=O)cc21 | – | > 500 | > 500 | 216 | > 500 | 80.2 | 88.2 (≈ 257 µM) | 130 | – | > 500 | –
8 | COc1c2c(cc3c1-c1ccc(OC)c(=O)cc1[C@@H](NC(C)=O)CC3)OCO2 | 50% | > 500 | > 500 | 0.059 | > 500 | 0.097 | 7.7 (≈ 20.1 µM) | 0.061 | 50% | > 500 | –
9 | COC1=C2c3ccc(OC)c(=O)cc3[C@H]3CC4(C)N3C24C=C(O)C1=O (stereo not given in full) [DEMECOLCINONE] | – | > 500 | > 500 | 31.3 | > 500 | 28.4 | 79.3 (≈ 234 µM) | 28.7 | – | > 500 | –
10 | CN[C@H]1CCc2cc(OC)c(OC)c(OC)c2-c2ccc(OC)c(=O)cc21 [DEMECOLCINE] | – | > 500 | > 500 | 0.69 | > 500 | 6.2 | 61 (≈ 164 µM) | 0.6 | – | > 500 | –
11 | COc1cc2c(c(OC)c1OC)-c1ccc(OC)c(=O)cc1[C@@H](NC(C)=O)CC2 (stereo in doubt; 1) [COLCHICINE] | – | > 500 | > 500 | 0.03 | > 500 | 0.025 | 3.7 (≈ 9.26 µM) | 0.016 | – | > 500 | –
12 | COc1cc2c(c(OC)c1OC)-c1ccc(OC)c(=O)cc1[C@@H](NC(C)=O)CC2 (stereo in doubt) [COLCHICINE] | – | – | – | – | – | – | – | – | – | – | 2.8 (≈ 7.01 µM)
